From ChEMBL document CHEMBL1687745 (Antimicrob Agents Chemother, 2009)
≈ marks a conversion by molar mass, not a printed value. Calls of active or inactive are those of the source. The calls are words filed in the database; no cut-off is given here.

What was measured:
Bacillus anthracis [1] = test: Antimicrobial activity against Bacillus anthracis Sterne spores by broth microdilution method; format: functional
Bacillus anthracis [2] = test: Antimicrobial activity against Bacillus anthracis Sterne vegetative cells by broth microdilution method; format: functional
Bacillus subtilis [3] = test: Inhibition of cell wall synthesis in Bacillus subtilis BD54 at 5 X MIC by N-acetyl-D-[1-3H] glucosamine incorporation assay; format: functional
Outline: (§1)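 Precursors were [methyl-3H]thymidine (DNA), [5-3H]uridine (RNA), L-[4,5-3H]leucine (protein) and N-acetyl-D-[1-3H]glucosamine (cell wall). Samples taken over time, precipitated with equal volume of ice-cold 20% TCA, filtered on glass fibre, and counted. cpm plotted against time.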

Bacillus subtilis [4] = test: Inhibition of DNA synthesis in Bacillus subtilis BD54 at 5 X MIC by [3H]thymidine incorporation assay; format: functional, organism-based; outline: as §1
Bacillus subtilis [5] = test: Inhibition of RNA synthesis in Bacillus subtilis BD54 at 5 X MIC by [5-3H]uridine incorporation assay; format: functional; outline: as §1
Bacillus subtilis [6] = test: Inhibition of protein synthesis in Bacillus subtilis BD54 at 5 X MIC by L-[4,5-3H]leucine incorporation assay; format: functional, organism-based; outline: as §1
Priestia megaterium = test: Antimicrobial activity against Bacillus megaterium clinical isolate by broth microdilution method; format: functional
[7] = system: Mycolicibacterium smegmatis; test: Antimicrobial activity against Mycobacterium smegmatis 700009 by broth microdilution method; format: functional
Outline: (§2)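 Broth microdilution. Log-phase cultures (5 × 10^5 CFU/ml) seeded in 96-well plates with compound from 0 to 20 µM or 1% DMSO control. Incubated at 37°C for 16 to 20 h. Growth read as absorbance at 600 nm.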

Bacillus anthracis [8] = test: Protection against Bacillus anthracis Sterne spores induced cell death in mouse J774A1 cells assessed as live viable cells at 10 uM by Sytox green dye staining assay relative to untreated control; format: functional, J774.A1
Enterococcus faecalis [9] = test: Antimicrobial activity against vancomycin-resistant Enterococcus faecalis ATCC 51575 by broth microdilution method; format: functional
Staphylococcus aureus [10] = test: Antimicrobial activity against methicillin-resistant Staphylococcus aureus 1094 by broth microdilution method; format: functional
Enterococcus faecalis [11] = test: Antimicrobial activity against Enterococcus faecalis 29212 clinical isolate by broth microdilution method; format: functional
Bacillus anthracis [12] = test: microbe, parasite or virus in culture; conditions: Ames
Bacillus anthracis [13] = test: microbe, parasite or virus in culture; conditions: Ames; remark: listed apart in the source
Burkholderia cepacia = test: Antimicrobial activity against Burkholderia cepacia clinical isolate by broth microdilution method; format: functional; outline: as §2
Bacillus anthracis [14] = test: Protection against Bacillus anthracis Sterne spores induced cell death in mouse J774A1 cells assessed as dead cells at 10 uM by Sytox green dye staining assay relative to untreated control; format: functional, J774.A1
Enterococcus faecium = test: Antimicrobial activity against vancomycin-resistant Enterococcus faecium B42762 by broth microdilution method; format: functional
Bacillus subtilis [15] = test: Antimicrobial activity against Bacillus subtilis clinical isolate by broth microdilution method; format: functional
Escherichia coli = test: Antimicrobial activity against Escherichia coli J53 clinical isolate by broth microdilution method; format: functional
Bacillus anthracis [16] = test: Antimicrobial activity against Bacillus anthracis Ames by broth microdilution method in presence of 10% fetal calf serum; format: functional
HeLa = test: Effect on cell membrane integrity in human HeLa cells assessed as lactate dehydrogenase release at 32 times MIC against Staphylococcus aureus by CytoTox ONE homogenous membrane integrity assay; format: cell-based
Outline: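 Confluent HeLa cells in DMEM treated for 1 h with a range of compound concentrations, 1% DMSO final. […] LDH activity in the supernatant measured by a membrane-integrity kit.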

Bacillus licheniformis = test: Antimicrobial activity against Bacillus licheniformis clinical isolate by broth microdilution method; format: functional
[17] = system: Mycolicibacterium smegmatis; test: Antimicrobial activity against Mycobacterium smegmatis 19420 by broth microdilution method; format: functional; outline: as §2
Staphylococcus aureus [18] = test: Antimicrobial activity against methicillin-resistant Staphylococcus aureus clinical isolate by broth microdilution method; format: functional
Enterococcus faecalis [19] = test: Antimicrobial activity against Enterococcus faecalis clinical isolate by broth microdilution method; format: functional; outline: as §2
Brevibacillus brevis = test: Antimicrobial activity against Bacillus brevis clinical isolate by broth microdilution method; format: functional; outline: as §2
[20] = system: Mycolicibacterium smegmatis; test: Antimicrobial activity against Mycobacterium smegmatis 35798 by broth microdilution method; format: functional; outline: as §2
[21] = system: Burkholderia pseudomallei; test: Antimicrobial activity against Burkholderia pseudomallei DD503 by broth microdilution method; format: functional
Bacillus anthracis [22] = test: Antimicrobial activity against Bacillus anthracis Vollum clinical isolate by broth microdilution method; format: functional
[23] = Cytotoxicity against human HeLa cells after 3 days by MTS assay in presence of 10% fetal calf serum; format: cell-based
Burkholderia mallei = test: Antimicrobial activity against Burkholderia mallei ATCC 23344 by broth microdilution method; format: functional
Bacillus pumilus = test: Antimicrobial activity against Bacillus pumilus clinical isolate by broth microdilution method; format: functional; outline: as §2
Staphylococcus aureus [24] = test: Antimicrobial activity against Staphylococcus aureus by broth microdilution method; format: functional; outline: as §2
Pseudomonas aeruginosa = test: Antimicrobial activity against Pseudomonas aeruginosa PAO1 by broth microdilution method; format: functional; outline: as §2
Bacillus anthracis [25] = test: Inhibition of spore germination in Bacillus anthracis Sterne spores at MIC after 4 hrs; format: functional, organism-based
[26] = system: Burkholderia thailandensis; test: Antimicrobial activity against Burkholderia thailandensis by broth microdilution method; format: functional
Klebsiella pneumoniae = test: Antimicrobial activity against Klebsiella pneumoniae 5657 by broth microdilution method; format: functional; outline: as §2
Yersinia pestis = test: Antimicrobial activity against Yersinia pestis by broth microdilution method; format: functional
Staphylococcus aureus [27] = test: Antimicrobial activity against Staphylococcus aureus ATCC 25923 by broth microdilution method; format: functional; outline: as §2

With `C(=C\c1nc2ccccc2[nH]1)/c1nc2ccccc2[nH]1` the MIC (Bacillus anthracis [1]) was over 10 µg/mL and the MIC (Bacillus anthracis [2]) was over 10 µg/mL.
With `C(=C\c1cc2ccc(C3=NCCN3)cc2o1)/c1cc2cc(C3=NCCN3)ccc2[nH]1` the MIC (Bacillus anthracis [1]) was 19 µg/mL (≈ 48 µM) and the MIC (Bacillus anthracis [2]) was over 19 µg/mL.
Work on `N=C(N)c1ccc2cc(/C=C/c3cc4ccc(C(=N)N)cc4o3)[nH]c2c1` yielded an MIC (Bacillus anthracis [1]) of 2.1 µg/mL (≈ 6.12 µM) and an MIC (Bacillus anthracis [2]) of 4.2 µg/mL (≈ 12.2 µM).
For `CO[C@H]1/C=C/O[C@@]2(C)Oc3c(C)c(O)c4c(O)c(c(/C=N/N5CCN(C)CC5)c(O)c4c3C2=O)NC(=O)/C(C)=C\C=C\[C@H](C)[C@H](O)[C@@H](C)[C@@H](O)[C@@H](C)[C@H](OC(C)=O)[C@@H]1C`, the inhibition (Bacillus subtilis [3]) was “Active”, the inhibition (Bacillus subtilis [4]) was “Active” and the inhibition (Bacillus subtilis [5]) was “Active”. The inhibition (Bacillus subtilis [6]) was “Active”.
For `C(=C\c1cc2ccc(C3=NCCN3)cc2[nH]1)/c1ccc(C2=NCCN2)cc1`, the MIC (Bacillus anthracis [1]) was 8.6 µg/mL (≈ 24.2 µM) and the MIC (Bacillus anthracis [2]) was over 17 µg/mL.
`N=C(N)c1ccc2oc(/C=C/C=C/C=C/c3cc4cc(C(=N)N)ccc4o3)cc2c1` showed an MIC (Bacillus anthracis [1]) of 2.3 µg/mL (≈ 5.8 µM) and an MIC (Bacillus anthracis [2]) of 9.4 µg/mL (≈ 23.7 µM).
`N=C(N)c1ccc2oc(CCc3cc4cc(C(=N)N)ccc4o3)cc2c1` gave an MIC (Bacillus anthracis [1]) of over 17 µg/mL and an MIC (Bacillus anthracis [2]) of over 17 µg/mL.
`c1cc(-c2cc3ccc(C4=NCCN4)cc3[nH]2)ccc1C1=NCCN1` gave an MIC (Bacillus anthracis [1]) of over 16 µg/mL and an MIC (Bacillus anthracis [2]) of over 16 µg/mL.
Work on `N=C(N)N/N=C/c1ccc2cc(-c3ccc(/C=N/N=C(N)N)cc3)sc2c1` yielded an MIC (Bacillus anthracis [1]) of 4.5 µg/mL (≈ 11.9 µM) and an MIC (Bacillus anthracis [2]) of 18 µg/mL (≈ 47.6 µM).
`N/C(=N\O)c1ccc2oc(/C=C/c3cc4cc(/C(N)=N/O)ccc4o3)cc2c1` showed an MIC (Bacillus anthracis [1]) of over 23 µg/mL and an MIC (Bacillus anthracis [2]) of over 23 µg/mL.
For `c1cc2cc(-c3ccc4cc(C5=NCCN5)[nH]c4c3)[nH]c2cc1C1=NCCN1`, the MIC (Priestia megaterium) was 0.6 µg/mL (≈ 1.63 µM), the MIC [7] was 0.3 µg/mL (≈ 0.814 µM) and the Activity (Bacillus anthracis [8]) was 89%. For the same compound, the MIC (Enterococcus faecalis [9]) was 0.5 µg/mL (≈ 1.36 µM), the MIC (Staphylococcus aureus [10]) was 0.3 µg/mL (≈ 0.814 µM) and the MIC (Enterococcus faecalis [11]) was 0.3 µg/mL (≈ 0.814 µM). For the same compound, the MBC (Bacillus anthracis [12]) was 0.5 µg/mL (≈ 1.36 µM), the MIC (Bacillus anthracis [12]) was 0.3 µg/mL (≈ 0.814 µM) and the MBC (Bacillus anthracis [13]) was 2.2 µg/mL (≈ 5.97 µM). For the same compound, the MIC (Bacillus anthracis [13]) was 1.1 µg/mL (≈ 2.99 µM), the MIC (Burkholderia cepacia) was 4.4 µg/mL (≈ 11.9 µM) and the Activity (Bacillus anthracis [14]) was 11%. The MIC (Enterococcus faecium) was 0.2 µg/mL (≈ 0.543 µM), the MIC (Bacillus subtilis [15]) was 0.6 µg/mL (≈ 1.63 µM) and the MIC (Escherichia coli) was 1.1 µg/mL (≈ 2.99 µM). The MIC (Bacillus anthracis [16]) was 0.3 µg/mL, the Activity (HeLa) was “Non-toxic” and the “inhibition (INH)” value (Bacillus subtilis [3]) was 40%. The MIC (Bacillus licheniformis) was 2.2 µg/mL (≈ 5.97 µM), the inhibition (Bacillus subtilis [4]) was “Active” and the MIC [17] was 0.2 µg/mL (≈ 0.543 µM). For the same compound, the MIC (Staphylococcus aureus [18]) was 2.2 µg/mL (≈ 5.97 µM), the “inhibition (INH)” value (Bacillus subtilis [5]) was 40% and the MIC (Enterococcus faecalis [19]) was 2.2 µg/mL (≈ 5.97 µM). For the same compound, the MIC (Brevibacillus brevis) was 0.3 µg/mL (≈ 0.814 µM), the MIC [20] was under 0.1 µg/mL and the MIC [21] was 1.8 µg/mL (≈ 4.89 µM). For the same compound, the MBC (Bacillus anthracis [22]) was 1.1 µg/mL (≈ 2.99 µM), the MIC (Bacillus anthracis [22]) was 0.6 µg/mL (≈ 1.63 µM) and the CC50 at 72 h [23] was 33 µg/mL. It also gave an MIC (Burkholderia mallei) of 1.8 µg/mL (≈ 4.89 µM), an MIC (Bacillus anthracis [1]) of 0.6 µg/mL (≈ 1.63 µM) and an MIC (Bacillus pumilus) of 0.1 µg/mL (≈ 0.271 µM). The MIC (Staphylococcus aureus [24]) was 1.1 µg/mL (≈ 2.99 µM), the MIC (Pseudomonas aeruginosa) was 25 µg/mL (≈ 67.9 µM) and the inhibition (Bacillus anthracis [25]) was “inactive”. For the same compound, the MIC [26] was 18 µg/mL (≈ 48.9 µM), the MIC (Bacillus anthracis [2]) was 1.1 µg/mL (≈ 2.99 µM) and the MIC (Klebsiella pneumoniae) was 0.4 µg/mL (≈ 1.09 µM). It also gave an MIC (Yersinia pestis) of 7.4 µg/mL (≈ 20.1 µM) and an MIC (Staphylococcus aureus [27]) of 0.3 µg/mL (≈ 0.814 µM).
`N=C(N)c1ccc2[nH]c(/C=C/c3nc4cc(C(=N)N)ccc4[nH]3)nc2c1` showed an MIC (Bacillus anthracis [1]) of over 17 µg/mL and an MIC (Bacillus anthracis [2]) of over 17 µg/mL.
With `N=C(N)c1ccc2oc(/C=C/C=C/c3cc4cc(C(=N)N)ccc4o3)cc2c1` the MIC (Bacillus anthracis [1]) was 2.2 µg/mL (≈ 5.94 µM) and the MIC (Bacillus anthracis [2]) was 18 µg/mL (≈ 48.6 µM).
With `N=C(N)c1ccc(-n2cc3cc(C(=N)N)ccc3n2)cc1` the MIC (Bacillus anthracis [1]) was over 14 µg/mL and the MIC (Bacillus anthracis [2]) was over 14 µg/mL.
With `Cc1c(/C=C/c2oc3ccc(C(=N)N)cc3c2C)oc2cc(C(=N)N)ccc12` the MIC (Bacillus anthracis [1]) was over 18 µg/mL and the MIC (Bacillus anthracis [2]) was over 18 µg/mL.
